In ChEMBL document CHEMBL1137220, “2-(2-(dimethylaminomethyl)phenoxy)-5-iodophenylamine: an improved serotonin transporter imaging agent” (J Med Chem, 2004):
Several values for one entry are separate records, joined by “and”; a condition that tells them apart may be missing. Equal values may be shown once.

Key:
[1] = Biodistribution in rat liver was determined after 6 hours of intravenous administration of the compound; [125I]- is used as radioactive isotope; type: ADME, organism-based; conditions: in vivo
Procedure, shortened: (§1)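 Rats under ether anesthesia, three per group, received 10 μCi tracer in 0.2 mL saline into the femoral vein. They were killed by cardiac excision under ether at each time point. Organs were removed, weighed and counted. Percent dose per organ was calculated against a 1%-of-injected-dose standard counted at the same time.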

[2] = Biodistribution in rat thyroid was determined after 24 hours of intravenous administration of the compound; [125I]- is used as radioactive isotope; type: ADME, organism-based, Thyroid gland; conditions: in vivo
Procedure, shortened: (§2)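 Rats, three per group, under ether anaesthesia, received 10 μCi of [¹²⁵I]-labelled tracer in 0.2 mL saline into the femoral vein. They were killed by cardiac excision under ether at each time point. Organs were removed, weighed and counted. Percent dose per organ was calculated against counts of a 1% aliquot of the injected dose (100-fold diluted) counted at the same time.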

[3] = Regional brain distribution in rat cortex was determined after 2 min of intravenous administration of the compound; [125I]- is used as radioactive isotope; type: ADME; conditions: in vivo
Procedure, shortened: (§3)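 Rats, three per group, injected with 10 μCi tracer in 0.2 mL saline via the femoral vein under ether anesthesia and killed by cardiac excision at the stated time. Cortex (frontal plus occipital), striatum, hippocampus, cerebellum and hypothalamus were dissected, weighed and gamma-counted. Values are % dose/g, calculated by comparison with counts of a 100-fold diluted aliquot of the injected dose.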

[4] = Regional brain distribution in rat cortex was determined after 11 hours of intravenous administration of the compound; [125I]- is used as radioactive isotope; type: ADME; conditions: in vivo; procedure, shortened: as §3
[5] = Regional brain distribution in rat cortex was determined after 24-hours of intravenous administration of the compound; [125I]- is used as radioactive isotope; type: ADME; conditions: in vivo; procedure, shortened: as §3
[6] = Distribution ratio in hippocampus and cerebellum was determined after 6 hrs of intravenous administration of the compound; [125I]- is used as radioactive isotope; type: ADME, tissue-based; conditions: rat
Procedure, shortened: (§4)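 After femoral-vein injection of 10 μCi [¹²⁵I] tracer in 0.2 mL saline under ether anaesthesia (three rats per group), brain regions were dissected, weighed and counted: cortex (frontal plus occipital), hippocampus, hypothalamus and cerebellum. %dose/g was calculated against a diluted injected-dose standard. Ratio = (region − cerebellum)/cerebellum on a %dose/g basis, with cerebellum as the background region.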

[7] = Distribution ratio in striatum and cerebellum was determined after 6 hrs of intravenous administration of the compound; [125I]- is used as radioactive isotope; type: ADME, tissue-based; conditions: rat
Procedure, shortened: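 Rats, three per group, given 10 μCi tracer in 0.2 mL saline into the femoral vein under ether anesthesia, then killed by cardiac excision at the stated time. Brain regions were dissected, weighed and counted. Percent dose/g was calculated against a 1% diluted aliquot of the injected dose. The ratio is (region − cerebellum)/cerebellum on a % dose/g basis, with cerebellum as background.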

[8] = Distribution ratio in hippocampus and cerebellum was determined after 30 min of intravenous administration of the compound; [125I]- is used as radioactive isotope; type: ADME, tissue-based; conditions: rat, 0.5 h; procedure, shortened: as §4
[9] = Distribution ratio in hypothalamus and cerebellum was determined after 24 hours of intravenous administration of the compound; [125I]- is used as radioactive isotope; type: ADME, tissue-based; conditions: rat; procedure, shortened: as §4
[10] = Regional brain distribution in rat striatum was determined after 24 hours of intravenous administration of the compound; [125I]- is used as radioactive isotope; type: ADME, tissue-based; conditions: in vivo; procedure, shortened: as §3
[11] = Regional brain distribution in rat cerebellum was determined after 240 min of intravenous administration of the compound; [125I]- is used as radioactive isotope; type: ADME, tissue-based; conditions: in vivo, 4 h; procedure, shortened: as §3
[12] = Distribution ratio in cortex and cerebellum was determined after 30 min of intravenous administration of the compound; [125I]- is used as radioactive isotope; type: ADME, tissue-based; conditions: rat, 0.5 h; procedure, shortened: as §4
[13] = Regional brain distribution in rat cerebellum was determined after 2 min of intravenous administration of the compound; [125I]- is used as radioactive isotope; type: ADME, tissue-based; conditions: in vivo; procedure, shortened: as §3
[14] = Regional brain distribution in rat hypothalamus was determined after 2 min of intravenous administration of the compound; [125I]- is used as radioactive isotope; type: ADME, tissue-based; conditions: in vivo; procedure, shortened: as §3
[15] = Regional brain distribution in rat hypothalamus was determined after 30 min of intravenous administration of the compound; [125I]- is used as radioactive isotope; type: ADME, tissue-based; conditions: in vivo, 0.5 h; procedure, shortened: as §3
[16] = Biodistribution in rat liver was determined after 2 min of intravenous administration of the compound; [125I]- is used as radioactive isotope; type: ADME, organism-based; conditions: in vivo; procedure, shortened: as §1
[17] = Biodistribution in rat blood was determined after 60 min of intravenous administration of the compound; [125I]- is used as radioactive isotope; type: ADME, organism-based; conditions: in vivo, 1 h; procedure, shortened: as §1
[18] = Biodistribution in rat thyroid was determined after 6 hours of intravenous administration of the compound; [125I]- is used as radioactive isotope; type: ADME, organism-based, Thyroid gland; conditions: in vivo; procedure, shortened: as §2
[19] = Biodistribution in rat liver was determined after 30 min of intravenous administration of the compound; [125I]- is used as radioactive isotope; type: ADME, organism-based; conditions: in vivo, 0.5 h; procedure, shortened: as §1
[20] = Biodistribution in rat brain was determined after 120 min of intravenous administration of the compound; [125I]- is used as radioactive isotope; type: ADME, organism-based; conditions: in vivo, 2 h; procedure, shortened: as §1
[21] = Biodistribution in rat brain was determined after 240 min of intravenous administration of the compound; [125I]- is used as radioactive isotope; type: ADME, organism-based; conditions: in vivo, 4 h; procedure, shortened: as §1
[22] = Biodistribution in rat brain was determined after 6 hours of intravenous administration of the compound; [125I]- is used as radioactive isotope; type: ADME, organism-based; conditions: in vivo; procedure, shortened: as §1
[23] = Biodistribution in rat heart was determined after 120 min of intravenous administration of the compound; [125I]- is used as radioactive isotope; type: ADME, organism-based; conditions: in vivo, 2 h; procedure, shortened: as §1
[24] = Biodistribution in rat heart was determined after 240 min of intravenous administration of the compound; [125I]- is used as radioactive isotope; type: ADME, organism-based; conditions: in vivo, 4 h; procedure, shortened: as §1
[25] = Biodistribution in rat heart was determined after 6 hours of intravenous administration of the compound; [125I]- is used as radioactive isotope; type: ADME, organism-based; conditions: in vivo; procedure, shortened: as §1
[26] = Biodistribution in rat kidney was determined after 30 min of intravenous administration of the compound; [125I]- is used as radioactive isotope; type: ADME, organism-based; conditions: in vivo, 0.5 h; procedure, shortened: as §1
[27] = Biodistribution in rat spleen was determined after 120 min of intravenous administration of the compound; [125I]- is used as radioactive isotope; type: ADME, organism-based; conditions: in vivo, 2 h; procedure, shortened: as §2
[28] = Biodistribution in rat kidney was determined after 60 min of intravenous administration of the compound; [125I]- is used as radioactive isotope; type: ADME, organism-based; conditions: in vivo, 1 h; procedure, shortened: as §1
[29] = Biodistribution in rat brain was determined after 24 hours of intravenous administration of the compound; [125I]- is used as radioactive isotope; type: ADME, organism-based; conditions: in vivo; procedure, shortened: as §1
[30] = Biodistribution in rat liver was determined after 24 hours of intravenous administration of the compound; [125I]- is used as radioactive isotope; type: ADME, organism-based; conditions: in vivo; procedure, shortened: as §1
[31] = Biodistribution in rat muscle was determined after 6 hours of intravenous administration of the compound; [125I]- is used as radioactive isotope; type: ADME, organism-based, Muscle tissue; conditions: in vivo; procedure, shortened: as §2
[32] = Biodistribution in rat kidney was determined after 24 hours of intravenous administration of the compound; [125I]- is used as radioactive isotope; type: ADME, organism-based; conditions: in vivo; procedure, shortened: as §1

**Q.** What does the source list for `CN(C)Cc1ccccc1Oc1ccc(I)cc1N`?
**A.** Dose [1]: 3.59%; Dose [2]: 4.61%; Dose/g [3]: 1.16%; Dose/g [4]: 0.01%; Dose/g [5]: 0.004%; Dose/g [6]: 1.21%; Dose/g [7]: 1.56%; Dose/g [8]: 0.68%; Dose/g [9]: 0.23%; Dose/g [10]: 0.0039%; Dose/g [11]: 0.06%; Dose/g [12]: 0.96%; Dose/g [13]: 0.79% and 0.64%; Dose/g [14]: 0.96%; Dose/g [15]: 1.3%; Dose [16]: 5.71%; Dose [17]: 3.89%; Dose [18]: 2.68%; Dose [19]: 7.1%; Dose [20]: 1.08%; Dose [21]: 0.33%; Dose [22]: 0.11%; Dose [23]: 0.13%; Dose [24]: 0.08%; Dose [25]: 0.08%; Dose [26]: 2.67%; Dose [27]: 0.27%; Dose [28]: 1.67%; Dose [29]: 0.01%; Dose [30]: 1.83%; Dose [31]: 5.01%; Dose [32]: 0.17%
